Measured values taken from ChEMBL document CHEMBL4342493, “Design and Optimization of 3'-(Imidazo[1,2-a]pyrazin-3-yl)-[1,1'-biphenyl]-3-carboxamides as Selective DDR1 Inhibitors” (ACS Med Chem Lett, 2020).

Experiments:
[1] = molecular target: T1, Discoidin domain-containing receptor 2 (Homo sapiens, UniProt Q16832); experiment: Inhibition of recombinant human GST-tagged DDR2 cytoplasmic domain (427 to 855 residues) expressed in baculovirus expression system using Fluorescein-poly GAT as substrate incubated for 1 hr in presence of ATP by LanthaScreen Eu kinase assay
T1 sequence (Q16832 whole entry): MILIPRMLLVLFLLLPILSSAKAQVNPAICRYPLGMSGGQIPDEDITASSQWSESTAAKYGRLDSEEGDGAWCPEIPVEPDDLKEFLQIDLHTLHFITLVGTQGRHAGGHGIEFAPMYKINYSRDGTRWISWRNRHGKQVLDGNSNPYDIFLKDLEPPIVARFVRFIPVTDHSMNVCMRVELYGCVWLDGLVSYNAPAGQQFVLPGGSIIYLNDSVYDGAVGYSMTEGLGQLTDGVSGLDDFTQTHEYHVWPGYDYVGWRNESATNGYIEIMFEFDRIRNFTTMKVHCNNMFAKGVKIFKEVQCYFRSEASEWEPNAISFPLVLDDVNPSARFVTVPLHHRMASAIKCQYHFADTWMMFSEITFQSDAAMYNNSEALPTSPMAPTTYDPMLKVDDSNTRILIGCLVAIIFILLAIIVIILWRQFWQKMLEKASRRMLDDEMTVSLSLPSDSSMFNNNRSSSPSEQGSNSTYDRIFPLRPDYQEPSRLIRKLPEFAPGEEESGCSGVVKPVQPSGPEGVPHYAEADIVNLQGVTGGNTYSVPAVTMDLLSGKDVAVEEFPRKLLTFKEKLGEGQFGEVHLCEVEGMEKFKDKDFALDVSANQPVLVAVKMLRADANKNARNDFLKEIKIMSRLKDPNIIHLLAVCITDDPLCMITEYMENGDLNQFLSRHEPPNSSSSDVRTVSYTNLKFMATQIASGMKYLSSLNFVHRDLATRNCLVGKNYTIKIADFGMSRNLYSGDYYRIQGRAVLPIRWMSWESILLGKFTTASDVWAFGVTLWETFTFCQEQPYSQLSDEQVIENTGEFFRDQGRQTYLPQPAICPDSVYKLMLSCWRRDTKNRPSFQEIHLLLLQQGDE
How it was run: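 LanthaScreen Eu kinase assay for DDR2; IC50 values are means of three independent experiments, variations <20%.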

Bcr/Abl fusion protein = Bcr/Abl fusion protein (Homo sapiens, UniProt P00519); experiment: Inhibition of human recombinant full length His-tagged Bcr-Abl expressed in baculovirus expression system using tyrosine-2 peptide as substrate after 1 hr in presence of […] ATP by FRET based Z'-LYTE assay
Chain of Bcr/Abl fusion protein (P00519 whole entry, the tested form may be a part): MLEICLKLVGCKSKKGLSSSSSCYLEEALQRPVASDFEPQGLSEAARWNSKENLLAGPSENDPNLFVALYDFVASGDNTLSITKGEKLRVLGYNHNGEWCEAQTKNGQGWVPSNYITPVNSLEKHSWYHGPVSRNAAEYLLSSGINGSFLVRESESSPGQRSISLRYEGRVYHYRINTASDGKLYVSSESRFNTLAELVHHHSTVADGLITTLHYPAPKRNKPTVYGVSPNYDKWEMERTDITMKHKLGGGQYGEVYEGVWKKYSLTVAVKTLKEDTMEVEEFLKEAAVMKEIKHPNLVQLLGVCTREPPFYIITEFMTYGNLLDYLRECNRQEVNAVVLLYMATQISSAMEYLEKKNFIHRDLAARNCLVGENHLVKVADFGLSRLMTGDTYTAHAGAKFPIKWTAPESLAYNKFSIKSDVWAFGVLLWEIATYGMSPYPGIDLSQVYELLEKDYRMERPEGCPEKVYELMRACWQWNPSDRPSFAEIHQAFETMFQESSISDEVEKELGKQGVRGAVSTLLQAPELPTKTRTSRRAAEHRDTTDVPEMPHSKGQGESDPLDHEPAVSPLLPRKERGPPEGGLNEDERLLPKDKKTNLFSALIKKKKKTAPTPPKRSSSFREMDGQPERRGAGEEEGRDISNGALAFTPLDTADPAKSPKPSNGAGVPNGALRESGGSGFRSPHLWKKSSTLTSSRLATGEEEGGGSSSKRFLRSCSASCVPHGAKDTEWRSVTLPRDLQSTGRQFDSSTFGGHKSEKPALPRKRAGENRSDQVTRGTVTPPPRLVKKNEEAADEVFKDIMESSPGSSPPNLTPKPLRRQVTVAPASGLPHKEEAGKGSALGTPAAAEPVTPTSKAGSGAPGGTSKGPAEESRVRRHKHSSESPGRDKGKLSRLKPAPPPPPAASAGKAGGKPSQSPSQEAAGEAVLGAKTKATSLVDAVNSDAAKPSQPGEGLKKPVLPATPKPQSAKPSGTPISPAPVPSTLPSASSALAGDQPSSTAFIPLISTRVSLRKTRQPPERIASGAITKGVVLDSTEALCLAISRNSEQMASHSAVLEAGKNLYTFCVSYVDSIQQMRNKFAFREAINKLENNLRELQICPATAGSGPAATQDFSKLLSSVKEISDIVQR
Chain of Bcr/Abl fusion protein (P11274 whole entry, further chain, the tested form may be a part): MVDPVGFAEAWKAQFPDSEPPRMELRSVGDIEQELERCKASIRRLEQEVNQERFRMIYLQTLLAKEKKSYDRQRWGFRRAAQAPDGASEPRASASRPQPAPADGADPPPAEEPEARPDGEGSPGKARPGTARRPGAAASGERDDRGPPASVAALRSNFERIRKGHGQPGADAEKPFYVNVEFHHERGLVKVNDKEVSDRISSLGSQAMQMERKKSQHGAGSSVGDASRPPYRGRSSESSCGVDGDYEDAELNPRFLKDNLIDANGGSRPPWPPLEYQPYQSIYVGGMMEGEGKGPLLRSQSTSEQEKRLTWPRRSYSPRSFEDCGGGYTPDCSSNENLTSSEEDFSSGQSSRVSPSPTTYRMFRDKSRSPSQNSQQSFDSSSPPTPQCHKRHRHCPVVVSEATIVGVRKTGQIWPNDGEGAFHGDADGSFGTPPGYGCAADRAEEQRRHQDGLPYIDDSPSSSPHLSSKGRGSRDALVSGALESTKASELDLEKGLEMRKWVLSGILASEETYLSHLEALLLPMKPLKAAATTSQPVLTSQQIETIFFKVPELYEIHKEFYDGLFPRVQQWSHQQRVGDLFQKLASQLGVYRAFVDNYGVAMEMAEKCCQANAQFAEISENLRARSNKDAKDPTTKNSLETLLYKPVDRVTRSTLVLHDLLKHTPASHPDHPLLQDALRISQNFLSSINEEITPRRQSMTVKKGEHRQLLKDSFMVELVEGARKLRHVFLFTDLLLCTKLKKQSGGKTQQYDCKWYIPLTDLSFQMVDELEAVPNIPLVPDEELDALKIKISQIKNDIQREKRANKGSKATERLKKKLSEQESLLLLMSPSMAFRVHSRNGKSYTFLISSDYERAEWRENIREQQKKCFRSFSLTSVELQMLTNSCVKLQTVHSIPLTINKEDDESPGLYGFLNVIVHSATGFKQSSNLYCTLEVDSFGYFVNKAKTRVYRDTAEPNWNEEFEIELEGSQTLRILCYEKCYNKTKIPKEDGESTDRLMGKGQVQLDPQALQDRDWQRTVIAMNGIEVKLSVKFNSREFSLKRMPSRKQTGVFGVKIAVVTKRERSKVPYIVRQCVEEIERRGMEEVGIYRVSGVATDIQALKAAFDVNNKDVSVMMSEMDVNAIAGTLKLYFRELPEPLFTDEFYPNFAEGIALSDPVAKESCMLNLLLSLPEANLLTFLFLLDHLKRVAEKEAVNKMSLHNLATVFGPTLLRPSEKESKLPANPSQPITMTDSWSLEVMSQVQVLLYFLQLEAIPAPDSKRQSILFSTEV
How it was run: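 FRET-based Z′-Lyte kinase assay for Bcr-Abl; IC50 values are means of three independent experiments, variations <20%.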

Homo sapiens = organism: Homo sapiens; experiment: Selectivity index, ratio of IC50 for human recombinant His-tagged c-Kit cytoplasmic domain (544 to 976 residues) expressed in baculovirus expression system using Ser/Thr 6 peptide as substrate after 1 hr in presence of 300 uM ATP by FRET based Z'-LYTE assay to IC50 for recombinant human GST-tagged DDR1 catalytic domain (440 to 876 residues) expressed in baculovirus expression system using Fluorescein-poly GAT as substrate incubated for 1 hr in presence of ATP by LanthaScreen Eu kinase assay
How it was run: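 Ratio of c-Kit IC50 to DDR1 IC50. c-Kit was measured by FRET-based Z′-Lyte assay and DDR1 by LanthaScreen Eu kinase assay. Each IC50 is the mean of three independent experiments, with variation <20%.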

[2] = molecular target: Dual specificity protein kinase CLK4 (Homo sapiens, UniProt Q9HAZ1); experiment: Inhibition of wild-type human partial length CLK4 (R135 to K481 residues) expressed in bacterial expression system assessed as enzyme residual activity at 200 nM after 1 hr by Kinomescan method relative to control
Chain of Dual specificity protein kinase CLK4 (Q9HAZ1 whole entry, looked up, the tested form may be a part): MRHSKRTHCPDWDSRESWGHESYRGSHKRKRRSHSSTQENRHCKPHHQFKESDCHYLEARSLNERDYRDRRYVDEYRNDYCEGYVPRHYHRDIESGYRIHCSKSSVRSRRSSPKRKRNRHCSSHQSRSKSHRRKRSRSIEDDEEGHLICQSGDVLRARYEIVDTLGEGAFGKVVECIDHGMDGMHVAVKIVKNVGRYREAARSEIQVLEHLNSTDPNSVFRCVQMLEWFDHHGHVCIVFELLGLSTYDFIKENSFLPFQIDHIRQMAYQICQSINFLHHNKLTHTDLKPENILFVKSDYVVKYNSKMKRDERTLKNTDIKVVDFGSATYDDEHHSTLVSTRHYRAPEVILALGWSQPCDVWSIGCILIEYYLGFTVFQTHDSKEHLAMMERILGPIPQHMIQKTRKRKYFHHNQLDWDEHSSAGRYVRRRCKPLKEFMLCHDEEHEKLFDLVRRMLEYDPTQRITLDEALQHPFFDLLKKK

[3] = molecular target: T2, Dual specificity protein kinase TTK (Homo sapiens) (UniProt P33981); experiment: Inhibition of wild-type human partial length TTK (N505 to V798 residues) expressed in bacterial expression system assessed as enzyme residual activity at 200 nM after 1 hr by Kinomescan method relative to control
T2 sequence (whole entry): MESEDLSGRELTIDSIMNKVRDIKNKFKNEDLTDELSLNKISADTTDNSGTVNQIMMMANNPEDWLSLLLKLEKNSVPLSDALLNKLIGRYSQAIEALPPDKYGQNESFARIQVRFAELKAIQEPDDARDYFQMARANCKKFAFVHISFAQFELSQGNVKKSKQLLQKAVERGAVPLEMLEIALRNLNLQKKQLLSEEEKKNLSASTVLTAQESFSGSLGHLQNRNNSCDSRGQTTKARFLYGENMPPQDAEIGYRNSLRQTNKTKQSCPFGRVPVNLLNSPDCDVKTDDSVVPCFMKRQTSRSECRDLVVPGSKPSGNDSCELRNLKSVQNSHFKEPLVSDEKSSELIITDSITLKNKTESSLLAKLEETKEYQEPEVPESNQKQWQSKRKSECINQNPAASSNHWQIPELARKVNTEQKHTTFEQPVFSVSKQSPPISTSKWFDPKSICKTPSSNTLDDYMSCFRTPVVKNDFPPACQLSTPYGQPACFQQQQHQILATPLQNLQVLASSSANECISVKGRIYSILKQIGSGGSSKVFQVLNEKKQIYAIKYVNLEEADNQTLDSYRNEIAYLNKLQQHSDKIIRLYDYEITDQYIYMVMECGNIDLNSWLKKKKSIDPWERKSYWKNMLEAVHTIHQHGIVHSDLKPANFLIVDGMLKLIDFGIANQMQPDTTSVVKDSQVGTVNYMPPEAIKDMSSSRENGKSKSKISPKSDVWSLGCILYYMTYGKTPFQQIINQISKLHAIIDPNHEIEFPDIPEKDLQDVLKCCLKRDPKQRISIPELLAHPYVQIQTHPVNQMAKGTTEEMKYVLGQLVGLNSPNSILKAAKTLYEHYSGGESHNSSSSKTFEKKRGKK

NCI-H1299 [4] = experiment: Inhibition of colony formation in human H1299 cells assessed as reduction in number of colonies measured after 10 days by crystal violet staining based assay; format: functional, cell-based
How it was run: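 Colony formation in H1299 cells under continuous compound treatment for 10 days; colony number quantified and IC50 derived from dose-response.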

NCI-H1299 [5] = experiment: Antimigratory activity against human H1299 cells assessed as reduction in wound closure at 1.25 uM after 24 hrs by bright field microscopic based wound healing assay relative to control; format: functional; settings: NCI-H1299, 24 h
How it was run: (§1)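 Wound healing (scratch) migration assay in H1299 cells at 1.25, 2.5 and 5.0 μM; wound closure compared with blank control groups.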

NCI-H1299 [6] = experiment: Antimigratory activity against human H1299 cells assessed as reduction in wound closure at 5 uM after 24 hrs by bright field microscopic based wound healing assay relative to control; format: functional; settings: NCI-H1299, 24 h; how it was run: as §1
NCI-H1299 [7] = experiment: Antiinvasive activity against human H1299 cells at 2.5 uM after 24 hrs by crystal violet staining based transwell assay relative to control; format: functional; settings: NCI-H1299, 24 h
How it was run: (§2)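 H1299 NSCLC cells; transwell invasion assay over 24 h with compound at 1.25, 2.5 and 5.0 μM; invasion expressed relative to blank control.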

NCI-H1299 [8] = experiment: Antiinvasive activity against human H1299 cells at 5 uM after 24 hrs by crystal violet staining based transwell assay relative to control; format: functional; settings: NCI-H1299, 24 h; how it was run: as §2

## CCc1ccc(C(=O)Nc2cc(F)cc(C(F)(F)F)c2)cc1-c1cc(C)cc(-c2cnc3cnccn23)c1
[1]
  IC50: 1740 nM
Bcr/Abl fusion protein
  IC50: > 10000 nM
Homo sapiens
  Ratio IC50: 420
[2]
  Activity: 1.8%
[3]
  Activity: 0%
NCI-H1299 [4]
  inhibition: Dose-dependent effect
NCI-H1299 [4]; NCI-H1299, 240 h
  IC50: 46 nM
NCI-H1299 [5]
  inhibition at 1.25 µM: 40%
NCI-H1299 [6]
  inhibition at 5 µM: 84%
NCI-H1299 [7]
  inhibition at 2.5 µM: 50%
NCI-H1299 [8]
  inhibition at 5 µM: 71%
